Our source for the Drug metabolism, Stability and Papp values is ChEMBL document CHEMBL2331264, “A nitrophenyl-based prodrug type for colorectal targeting of prednisolone, budesonide and celecoxib” (Bioorg Med Chem Lett, 2013).

Data set [1] relates to Clostridium perfringens. Put plainly: Prodrug activation in Clostridium perfringens assessed as prednisolone release under anaerobic conditions at 50 uM up to 24 hrs by HPLC analysis. The data set is classed as organism-based. In a few lines:
(§1)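 C. perfringens grown overnight on brain heart infusion (BHI) agar, then colonies were suspended in BHI broth to OD600 0.9–1.1. Compound incubated in the suspension under anaerobic conditions, pH 7.4, 37 °C, with a no-bacteria BHI control. Aliquots taken at 0, 2, 4, 6 and 24 h and centrifuged at 10,000 rpm for 10 min. Supernatants were stored at −20 °C, then HPLC for prodrug and released parent drug (n = 3).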

The nature of data set [2]: Metabolic stability in brain heart infusion medium up to 24 hrs by HPLC analysis. Format: ADME, tissue-based. Summed up: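 Prodrug was incubated in BHI medium without bacteria under anaerobic conditions at pH 7.4 and 37 °C. Aliquots were taken at 0, 2, 4, 6 and 24 h and centrifuged at 10,000 rpm for 10 min. Supernatants were stored at −20 °C, then analysed by an HPLC method that resolves BHI components from prodrug and activation byproducts; n = 3.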

For data set [3], the system named is Clostridium perfringens. Description: Prodrug activation in Clostridium perfringens assessed as celecoxib release under anaerobic conditions at 50 uM up to 24 hrs by HPLC analysis. The data set is classed as organism-based. In a few lines: as §1
Data set [4] in a line: Stability of the compound in simulated human duodenal fluid up to 1500 mins by HPLC analysis. The data set is classed as ADME. Particulars: 25 h; call rule not given here.
Data set [5] in a line: Stability of the compound in simulated human gastric juices up to 1500 mins by HPLC analysis. Particulars: 25 h. Format: ADME, Gastric juice.
In another data set the test system is Caco-2. Description: Apparent permeability from apical to basolateral side of human Caco2 cells. Format: ADME, cell-based. Summed up:
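Transport measured across the epithelial monolayer. Samples were drawn from the acceptor reservoir at 0, 30, 60 and 120 min, and fresh buffer was added each time to keep the volume constant. The donor solution was sampled at 120 min. Caffeine was run in two wells in the apical-to-basolateral direction as a routine control.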
Background: Passage across Caco-2 layers is used to estimate intestinal permeability.

Consider `C[C@]12C=CC(=O)C=C1CC[C@@H]1[C@@H]2[C@@H](O)C[C@@]2(C)[C@H]1CC[C@]2(O)C(=O)COC(=O)CCc1ccccc1`, for which, in the data set on Clostridium perfringens [1], the Drug metabolism result is “Not Active”. The Stability entry in data set [2] was “Stable”.
Take `Cc1ccc(-c2cc(C(F)(F)F)nn2-c2ccc(S(=O)(=O)NC(=O)CCc3ccccc3)cc2)cc1`: the Drug metabolism entry in the data set with Clostridium perfringens [3] is “Not Active”. The Stability entry in data set [2] is “Stable”.
For the molecule `Cc1ccc(-c2cc(C(F)(F)F)nn2-c2ccc(S(=O)(=O)NC(=O)CCc3ccccc3[N+](=O)[O-])cc2)cc1`, the Stability result in data set [4], in data set [5] and in data set [2] was “Stable” in each case. Besides, the Papp entry in the data set on Caco-2 is listed as “permeable”.
Regarding `Cc1ccc(-c2cc(C(F)(F)F)nn2-c2ccc(S(=O)(=O)NC(=O)Cc3ccccc3[N+](=O)[O-])cc2)cc1`, the Stability result in data set [4], in data set [5] and in data set [2] was “Stable” each time. For the same molecule, in the data set with Caco-2, the Papp result was “permeable”.
On to `CCCC1O[C@@H]2C[C@H]3[C@@H]4CCC5=CC(=O)C=C[C@]5(C)[C@H]4[C@@H](O)C[C@]3(C)[C@]2(C(=O)COC(=O)CCc2ccccc2[N+](=O)[O-])O1` (stereo not given in full), for which the Stability result in data set [4], in data set [5] and in data set [2] was “Stable” in each case. Also, the Papp result in the data set with Caco-2 is on record as “impermeable”. In the data set on Clostridium perfringens [1], the Drug metabolism result is “Not Active”.
`CCCC1O[C@@H]2C[C@H]3[C@@H]4CCC5=CC(=O)C=C[C@]5(C)[C@H]4[C@@H](O)C[C@]3(C)[C@]2(C(=O)COC(=O)Cc2ccccc2[N+](=O)[O-])O1` (stereo not given in full): the Stability entry in data set [4], in data set [5] and in data set [2] was “Stable” in each case. Besides, in the data set with Caco-2, the Papp result is listed as “permeable”. Further, the Drug metabolism result in the data set with Clostridium perfringens [1] is listed as “Active”.
With `C[C@]12C=CC(=O)C=C1CC[C@@H]1[C@@H]2[C@@H](O)C[C@@]2(C)[C@H]1CC[C@]2(O)C(=O)COC(=O)CCc1ccccc1[N+](=O)[O-]`, the Stability result in data set [4], in data set [5] and in data set [2] was “Stable” in each case. The Drug metabolism result with Clostridium perfringens [1] is on record as “Active”.
For `C[C@]12C=CC(=O)C=C1CC[C@@H]1[C@@H]2[C@@H](O)C[C@@]2(C)[C@H]1CC[C@]2(O)C(=O)COC(=O)Cc1ccccc1[N+](=O)[O-]`, the Stability entry in data set [4], in data set [5] and in data set [2] was “Stable” each time. Also, the Drug metabolism entry in the data set with Clostridium perfringens [1] was “Active”.
